Results reported in ChEMBL document CHEMBL1949557, “Discovery of INCB3284, a Potent, Selective, and Orally Bioavailable hCCR2 Antagonist” (ACS Med Chem Lett, 2011).
Active and inactive are the calls of the source. The calls are words filed in the database; no cut-off is given here.

Assays:
[1] = target: T1, C-C chemokine receptor type 1 (Homo sapiens) (UniProt P32246); assay: Inhibition of CCR1 at 1 uM
T1 sequence (whole entry): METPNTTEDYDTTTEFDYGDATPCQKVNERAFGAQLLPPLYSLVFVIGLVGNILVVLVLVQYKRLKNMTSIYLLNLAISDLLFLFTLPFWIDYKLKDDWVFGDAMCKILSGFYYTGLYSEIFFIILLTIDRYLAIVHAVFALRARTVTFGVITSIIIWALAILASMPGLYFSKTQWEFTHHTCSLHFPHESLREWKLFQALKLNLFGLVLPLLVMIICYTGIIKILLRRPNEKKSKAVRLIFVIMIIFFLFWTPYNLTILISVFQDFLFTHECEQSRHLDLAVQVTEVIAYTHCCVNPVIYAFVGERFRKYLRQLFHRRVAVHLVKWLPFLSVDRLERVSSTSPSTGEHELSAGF
In short: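 Cerep selectivity panel of over 50 ion channels, transporters, chemokine receptors and other GPCRs. Single test concentration of 1 μM, scored for significant inhibition.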

Cytochrome P450 1A2 = target: T2, Cytochrome P450 1A2 (Homo sapiens, UniProt P05177); assay: Inhibition of CYP1A2; format: ADME
T2 sequence (P05177 whole entry): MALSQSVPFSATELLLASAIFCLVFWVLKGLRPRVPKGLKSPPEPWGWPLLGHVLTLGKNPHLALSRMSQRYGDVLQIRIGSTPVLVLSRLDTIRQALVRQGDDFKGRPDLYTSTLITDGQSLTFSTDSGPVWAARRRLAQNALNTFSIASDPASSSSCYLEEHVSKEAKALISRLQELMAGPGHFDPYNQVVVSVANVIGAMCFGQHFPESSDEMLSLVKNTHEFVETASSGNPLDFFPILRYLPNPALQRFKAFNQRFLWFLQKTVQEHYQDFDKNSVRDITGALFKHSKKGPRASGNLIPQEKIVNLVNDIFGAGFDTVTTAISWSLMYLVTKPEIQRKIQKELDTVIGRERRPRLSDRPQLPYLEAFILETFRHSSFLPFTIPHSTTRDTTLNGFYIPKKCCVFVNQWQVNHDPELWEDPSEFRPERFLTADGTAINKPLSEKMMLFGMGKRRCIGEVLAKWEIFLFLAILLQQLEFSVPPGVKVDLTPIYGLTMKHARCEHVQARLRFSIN

[2] = Half life in dog at 30 mg/kg, po; format: ADME, organism-based, Canis lupus familiaris; design: dose 30 mg/kg, route oral; conditions: in vivo
In short: (§1)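 Pharmacokinetics run in rats, dogs, cynomolgus monkeys and chimpanzees, with two animals per species for the iv arm and two per species for the oral arm. Parameters were derived per species and route: CL, Vss and T1/2 from iv dosing; Cmax, Tmax, AUC, T1/2 and F% from oral dosing. Values are reported as mean ± spread.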

[3] = Tmax in chimpanzee at 4 mg/kg, po; format: ADME, organism-based, Pan troglodytes; design: dose 4 mg/kg, route oral; conditions: in vivo; in short: as §1

inhibition [1]: inactive | IC50 (Cytochrome P450 1A2): > 25 µM | half-life [2]: 3.3 h | Tmax [3]: 2 h
Compound: COc1ccc([C@]2(O)CC[C@H](N3CC[C@@H](NC(=O)CNC(=O)c4cccc(C(F)(F)F)c4)C3)CC2)cn1.CS(=O)(=O)O
